Results as given in ChEMBL document CHEMBL3352186, “Modification and biological evaluation of thiazole derivatives as novel inhibitors of metastatic cancer cell migration and invasion” (J Med Chem, 2014).
Activity calls are given as the source filed them. The calls are words filed in the database; no cut-off is given here.

How the values were obtained:
[1] = tested on: MDA-MB-231; assay: Antimigratory activity in human MDA-MB-231 cells after 24 hrs using transwell system by light microscopy; assay type: functional, cell-based; details: MDA-MB-231, 24 h
How it was run: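 Transwell chambers: 2.5×10^4 cells in serum-free, phenol red-free medium in the upper chamber, with DMEM + 5% FBS below as chemoattractant. Compounds at 10^-8, 10^-7, 10^-6 and 10^-5 M, with 0.1% DMSO vehicle, for 24 h. Membranes were scrubbed, formalin-fixed, methanol-permeabilized and stained with 0.1% crystal violet. Migrated cells were counted by light microscopy per 100× field as % of vehicle. IC50 is the concentration giving 50% migration inhibition.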

[2] = tested on: MDA-MB-231; assay: Cytotoxicity against human MDA-MB-231 cells assessed as survival at 1 uM after 5 days; assay type: functional; details: MDA-MB-231, 120 h, read-out: Survival
[3] = tested on: MDA-MB-231; assay: Antiinvasive activity in human MDA-MB-231 cells at 10 uM after 24 hrs by matrigel assay; assay type: functional; details: MDA-MB-231, 24 h
How it was run: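 Cells serum-starved 24 h, trypsinized and resuspended in medium with DMSO or compound; 2.5×10^4 cells/well seeded on Matrigel-coated inserts. Bottom well held 10% FBS medium with DMSO or 10 μM compound. After 24 h, non-invaded cells were scrubbed off and invaded cells fixed (4% formaldehyde, 10 min, RT), stained with 0.04% crystal violet and counted at 100× in five random fields. Result is % invasion relative to DMSO.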

[4] = tested on: HeLa (Homo sapiens); assay: Induction of disorganization of actin filaments in human HeLa cells assessed as decrease in F-actin staining intensity near cell membrane at 10^-6 M by phalloidin staining
[5] = tested on: Chorioallantoic membrane; assay: Antiangiogenic activity in chicken egg embryo assessed as inhibition of bFGF/VEGF-induced angiogenesis in chorioallantoic membrane after 3 days; assay type: functional; details: Gallus gallus
How it was run: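 Fertilized chick embryos were incubated at 37.5 °C for 3 days, removed from the shell, and kept 7 further days. Each compound was added to a collagen plug containing bFGF (10 ng/plug) plus VEGF (30 ng/plug) and placed on the CAM of 10-day embryos for 3 days. PBS was the negative control. Plugs were imaged and scored masked on a 0–3 angiogenesis scale, reported as mean ± SEM, and analysed by one-way ANOVA with Dunnett's test.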

[6] = tested on: MDA-MB-231; assay: Antimigratory activity in human MDA-MB-231 cells over-expressed with fascin assessed as inhibition of cell migration at 10 uM after 24 hrs by Transwell assay

Row | Structure (SMILES) | IC50 [1] [nM] | viability at 1 µM [2] [%] | inhibition at 10 µM [3] [%] | Activity [4] | inhibition [5] | inhibition [6]
1 | CN(C(=O)c1ccccc1)c1nc(-c2cccc(Br)c2)cs1 | 437 | 104 | – | – | – | –
2 | CCCCn1c(-c2ccc(C)cc2C)cs/c1=N\C(=O)c1ccccc1 | 196 | 70.4 | – | – | – | –
3 | O=C(Nc1nc(-c2cccc(Br)c2)cs1)c1ccccc1 | 10000 | 78 | – | – | – | –
4 | COc1ccc(C(=O)Nc2nc(-c3cc(OC)c(OC)c(OC)c3)cs2)cc1 | > 25000 | 93.8 | – | – | – | –
5 | C=CCn1c(-c2ccccc2)cs/c1=N\C(=O)c1ccccc1 | 1200 | 64.8 | – | – | – | –
6 | C#CCN(C(=O)c1ccccc1)c1nc(-c2ccc(C)cc2C)cs1 | 321 | 106 | – | – | – | –
7 | COc1ccc(C(=O)N(C)c2nc(-c3cc(OC)c(OC)c(OC)c3)cs2)cc1OC | > 25000 | 102 | – | – | – | –
8 | Cc1sc(N(C)C(=O)c2ccccc2)nc1-c1ccc(F)cc1 | 1620 | 108 | – | – | – | –
9 | COc1cc(C(=O)/N=c2\scc(-c3cc(OC)c(OC)c(OC)c3)n2C)cc(OC)c1OC | 1960 | 81.5 | – | – | – | –
10 | Cn1c(C2CC2)cs/c1=N\C(=O)c1ccccc1 | 104 | 90.7 | – | – | – | –
11 | Cc1ccc(-c2cs/c(=N\C(=O)c3ccccc3)n2C)c(C)c1 | 218 | 101 | > 50 | – | – | –
12 | CCn1c(-c2ccccc2)cs/c1=N\C(=O)c1ccccc1 | 51.5 | 68.5 | – | – | – | –
13 | COc1ccccc1C(=O)Nc1nc(-c2cc(OC)c(OC)c(OC)c2)cs1 | 8500 | 104 | – | – | – | –
14 | Cn1c(-c2ccc(Br)cc2)cs/c1=N\C(=O)c1ccccc1 | 125 | 59.3 | – | – | – | –
15 | O=C(Nc1nc(-c2ccc(Br)cc2)cs1)c1ccccc1 | 9500 | 82.2 | – | – | – | –
16 | Cc1ccc(-c2cnc(N(C)C(=O)c3ccccc3)s2)cc1 | 1090 | 59.3 | – | – | – | –
17 | CCCn1c(-c2ccccc2)cs/c1=N\C(=O)c1ccccc1 | 657 | 100 | – | – | – | –
18 | CN(C(=O)c1ccccc1)c1nc(-c2ccccc2Cl)cs1 | 41.6 | 88.9 | – | – | – | –
19 | Cc1cs/c(=N\C(=O)c2ccccc2)n1C | 15000 | 103 | – | – | – | –
20 | Cn1c(-c2cccc(Cl)c2)cs/c1=N\C(=O)c1ccccc1 | 367 | 35.2 | – | – | – | –
21 | CCn1c(-c2ccc(C)cc2C)cs/c1=N\C(=O)c1ccccc1 | 1950 | 142 | > 50 | – | – | –
22 | Cc1ccc(-c2cs/c(=N\S(=O)(=O)c3ccccc3)n2C)c(C)c1 | 1460 | 92.4 | – | – | – | –

Row | Structure (SMILES) | IC50 [1] [nM] | viability at 1 µM [2] [%] | inhibition at 10 µM [3] [%] | Activity [4] | inhibition [5] | inhibition [6]
23 | COc1cc(C(=O)N(C)c2nc(-c3cc(OC)c(OC)c(OC)c3)cs2)cc(OC)c1OC | 470 | 115 | – | – | – | –
24 | Cc1csc(NC(=O)c2ccccc2)n1 | 12000 | 103 | – | – | – | –
25 | COc1cc(-c2csc(N(C)C(=O)c3ccccc3)n2)cc(OC)c1OC | 10000 | 96.4 | – | – | – | –
26 | COc1ccc(C(=O)Nc2nc(-c3cc(OC)c(OC)c(OC)c3)cs2)c(OC)c1 | > 50000 | 93.8 | – | – | – | –
27 | Cc1ccc(-c2cnc(NC(=O)c3ccccc3)s2)cc1 | 308 | 55.6 | – | – | – | –
28 | COc1ccccc1C(=O)N(C)c1nc(-c2cc(OC)c(OC)c(OC)c2)cs1 | > 25000 | 109 | – | – | – | –
29 | Cc1s/c(=N\C(=O)c2ccccc2)n(C)c1-c1ccc(F)cc1 | 847 | 83.8 | – | – | – | –
30 | Cn1c(-c2cccc(Br)c2)cs/c1=N\C(=O)c1ccccc1 | 302 | 94.4 | – | – | – | –
31 | CCCCCCn1c(-c2ccc(C)cc2C)cs/c1=N\C(=O)c1ccccc1 | 45 | 90 | > 50 | Active | Active | inactive
32 | COc1ccc(C(=O)N(C)c2nc(-c3cc(OC)c(OC)c(OC)c3)cs2)c(OC)c1 | 5040 | 119 | – | – | – | –
33 | Cc1sc(NC(=O)c2ccccc2)nc1-c1ccc(F)cc1 | 9100 | 53.7 | – | – | – | –
34 | COc1cc(-c2csc(NC(=O)c3cccc(OC)c3OC)n2)cc(OC)c1OC | 15000 | 90.1 | – | – | – | –
35 | COc1cc(-c2csc(NC(=O)c3ccccc3)n2)cc(OC)c1OC | > 50000 | 95 | – | – | – | –
36 | O=C(Nc1nc(-c2cc(C(F)(F)F)cc(C(F)(F)F)c2)cs1)c1ccccc1 | 336 | 85.8 | – | – | – | –
37 | COc1cc(-c2cs/c(=N\C(=O)c3ccccc3)n2C)cc(OC)c1OC | 1070 | 88.4 | – | – | – | –
38 | O=C(Nc1nc(-c2ccccc2Cl)cs1)c1ccccc1 | 15000 | 102 | – | – | – | –
39 | C#CCn1c(-c2ccc(C)cc2C)cs/c1=N\C(=O)c1ccccc1 | 3890 | 70.2 | – | – | – | –
40 | Cc1ccc(-c2csc(N(C)S(=O)(=O)c3ccccc3)n2)c(C)c1 | > 25000 | 117 | – | – | – | –
41 | CCN(C(=O)c1ccccc1)c1nc(-c2ccccc2)cs1 | 533 | 129 | – | – | – | –
42 | Cc1s/c(=N\C(=O)c2ccccc2)n(C)c1-c1ccccc1 | 197 | 68.4 | – | – | – | –
43 | COc1cc(-c2csc(NC(=O)c3ccc(Cl)cc3)n2)cc(OC)c1OC | > 25000 | 85.6 | – | – | – | –
44 | COc1ccc(C(=O)N(C)c2nc(-c3cc(OC)c(OC)c(OC)c3)cs2)cc1 | 312 | 100 | – | – | – | –

Row | Structure (SMILES) | IC50 [1] [nM] | viability at 1 µM [2] [%] | inhibition at 10 µM [3] [%] | Activity [4] | inhibition [5] | inhibition [6]
45 | COc1cccc(C(=O)/N=c2\scc(-c3cc(OC)c(OC)c(OC)c3)n2C)c1 | > 50000 | 104 | – | – | – | –
46 | COc1ccc(C(=O)Nc2nc(-c3cc(OC)c(OC)c(OC)c3)cs2)cc1OC | > 25000 | 87.3 | – | – | – | –
47 | COc1cccc(C(=O)N(C)c2nc(-c3cc(OC)c(OC)c(OC)c3)cs2)c1 | 646 | 88.9 | – | – | – | –
48 | CCCn1c(-c2ccc(C)cc2C)cs/c1=N\C(=O)c1ccccc1 | 292 | 85 | – | – | – | –
49 | CCCCCCCCCCCCn1c(-c2ccc(C)cc2C)cs/c1=N\C(=O)c1ccccc1 | 24 | 110 | > 50 | Active | Active | –
50 | C#CCn1c(-c2ccccc2)cs/c1=N\C(=O)c1ccccc1 | 2780 | 63 | – | – | – | –
51 | Cc1sc(NC(=O)c2ccccc2)nc1-c1ccccc1 | > 25000 | 99 | – | – | – | –
52 | COc1ccc(C(=O)/N=c2\scc(-c3cc(OC)c(OC)c(OC)c3)n2C)cc1 | 8040 | 106 | – | – | – | –
53 | O=C(Nc1nc(-c2cccc(Cl)c2)cs1)c1ccccc1 | 123 | 71.4 | – | – | – | –
54 | Cc1ccc(-c2csc(NS(=O)(=O)c3ccccc3)n2)c(C)c1 | 11000 | 137 | – | – | – | –
55 | Cn1c(-c2ccccc2Cl)cs/c1=N\C(=O)c1ccccc1 | 268 | 72.2 | – | – | – | –
56 | Cn1c(-c2cc(C(F)(F)F)cc(C(F)(F)F)c2)cs/c1=N\C(=O)c1ccccc1 | 96.1 | 79.8 | – | – | – | –
57 | COc1cccc(C(=O)Nc2nc(-c3cc(OC)c(OC)c(OC)c3)cs2)c1 | 14000 | 92.6 | – | – | – | –
58 | COc1cc(C(=O)Nc2nc(-c3cc(OC)c(OC)c(OC)c3)cs2)cc(OC)c1OC | 1030 | 77.6 | – | – | – | –
59 | CCCN(C(=O)c1ccccc1)c1nc(-c2ccccc2)cs1 | 77 | 116 | > 50 | Active | – | –
60 | COc1cc(-c2csc(N(C)C(=O)c3cccc(OC)c3OC)n2)cc(OC)c1OC | 108 | 118 | – | – | – | –
61 | Cc1ccc(-c2cn(C)/c(=N/C(=O)c3ccccc3)s2)cc1 | > 25000 | 113 | – | – | – | –
62 | C=CCn1c(-c2ccc(C)cc2C)cs/c1=N\C(=O)c1ccccc1 | 456 | 115 | – | – | – | –
63 | CN(C(=O)c1ccccc1)c1nc(-c2ccc(Br)cc2)cs1 | 317 | 65.4 | – | – | – | –
64 | COc1cc(-c2cs/c(=N\C(=O)c3ccc(Cl)cc3)n2C)cc(OC)c1OC | 758 | 77.6 | – | – | – | –
